Results collected from several papers.
ALOX5: Polyunsaturated fatty acid 5-lipoxygenase (ALOX5, Homo sapiens, UniProt P09917)
CDK11B: Cyclin-dependent kinase 11B (CDK11B, Homo sapiens, UniProt P21127)

SMILES | target | effect on | action | technique | concentration | quantity | value
C#Cc1n[nH]c2c(-c3cn(C(C)c4ccccn4)c(=O)[nH]c3=O)cc(F)cc12 (stereo not drawn) | Protein kinase C alpha type (PRKCA, Homo sapiens, UniProt P17252) | enzyme activity | inhibitor | – | 1 µM | inhibition | 9.8%
C[C@H](C(=O)N[C@H]1COc2ccccc2[C@@H]1S(C)(=O)=O)c1ccc(F)cc1 | ALOX5 | enzyme activity | inhibitor | – | 10 µM | inhibition | 13%
N#Cc1ccc(NCCNCC(=O)N2N=CCC2C#N)nc1 (stereo not drawn) | Dipeptidyl peptidase 8 (Homo sapiens, UniProt Q6V1X1) | enzyme activity | inhibitor | – | 10 µM | inhibition | 15%
COc1cc(Nc2ncc(F)c(Nc3ccc4c(n3)NC(=O)C(C)(C)O4)n2)cc(OC)c1OC | Mitogen-activated protein kinase kinase kinase 4 (MAP3K4, Homo sapiens, UniProt Q9Y6R4) | binding | – | competition with immobilised ligand | 10 µM | inhibition | 71%
COc1ncccc1-c1cnn2ccc(N3CCN(C(=O)OC(C)C)CC3)nc12 | CDK11B | binding | – | competition with immobilised ligand | 1 µM | remaining binding | 89%
c1ccc(C(NCCNC(c2ccccc2)c2ccccc2)c2ccccc2)cc1 | ALOX5 | enzyme activity | inhibitor | – | 10 µM | inhibition | 99%
Cc1nn(C)cc1-c1nc2c(N3CCN(Cc4ccc(Cl)cc4)CC3)c(Cl)cnc2[nH]1 | CDK11B | binding | – | competition with immobilised ligand | 1 µM | remaining binding | 100%
CCN(CC)CCCC[C@H](NC(=O)[C@H](CC(C)C)NC(=O)[C@H](C)NC(=O)[C@H](Cc1ccccc1)NC(=O)c1ccc(C(C)(C)C)cc1)C(=O)N[C@@H](CO)C(=O)OC | Bromodomain-containing protein 4, BD2 (BRD4, Homo sapiens, UniProt O60885) | thermal stability | – | DSF | 25 µM | ΔTm | 0.2 °C
Nc1ncc(-c2nc(N3CCOCC3)nc(N3CCOCC3)n2)c(C(F)F)n1 | Serine/threonine-protein kinase ICK (CILK1, Homo sapiens, UniProt Q9UPZ9) | binding | – | competition with immobilised ligand | 10 µM | remaining binding | 72%
